Assay results from ChEMBL document CHEMBL4828740, “Discovery of Quinoxaline-Based P1-P3 Macrocyclic NS3/4A Protease Inhibitors with Potent Activity against Drug-Resistant Hepatitis C Virus Variants” (J Med Chem, 2021).

Key:
[1] = biological target: T1, Hepatitis C virus serine protease, NS3/NS4A (Hepatitis C virus, UniProt A3EZI9+D2K2A8); assay: Inhibition of HCV GT-1a NS3/4a protease using Ac-DE-D(Edans)-EE-Abu-c-[COO]-AS-K(Dabcy1)-NH2 preincubated for 1 hr followed by substrate addition; format: protein complex, Hepatitis C virus subtype 1a
Hepatitis C virus [2] = assay: Antiviral activity against HCV genotype 1b infected in human Huh7 cells incubated for 96 hrs by luciferase assay; format: functional, organism-based, Hepacivirus hominis; settings: Huh-7, 96 h
Summary of the method: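 Con1 (GT-1b) luciferase reporter replicon carrying the H77 (GT-1a) NS3 protease region, either WT or with A156T or D168A introduced by megaprimer mutagenesis. Cured Huh7 cells grown in DMEM with 10% heat-inactivated FBS and 0.1 mM non-essential amino acids. Cells electroporated with replicon RNA and kept with serially diluted inhibitor.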

Hepatitis C virus [3] = assay: Antiviral activity against HCV genotype 1b harboring D168A mutant infected in human Huh7 cells incubated for 96 hrs by luciferase assay; format: functional, organism-based, Hepacivirus hominis; settings: subtype 1b, Huh-7, 96 h
Summary of the method: (§1)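 Con1 (GT-1b) luciferase reporter replicon carrying the H77 (GT-1a) NS3 protease region, with the mutation introduced by megaprimer site-directed mutagenesis. Cured Huh7 cells were grown in DMEM with 10% heat-inactivated FBS and 0.1 mM non-essential amino acids, electroporated with replicon RNA transcripts, and kept with serially diluted inhibitor. EC50 was taken directly from the inhibition curves.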

Hepatitis C virus [4] = assay: Antiviral activity against HCV genotype 1b harboring A156T mutant infected in human Huh7 cells incubated for 96 hrs by luciferase assay; format: functional, organism-based, Hepacivirus hominis; settings: subtype 1b, Huh-7, 96 h; summary of the method: as §1
[5] = biological target: T1, Hepatitis C virus serine protease, NS3/NS4A; assay: Inhibition of HCV GT-3a NS3/4a protease using Ac-DE-D(Edans)-EE-Abu-c-[COO]-AS-K(Dabcy1)-NH2 preincubated for 1 hr followed by substrate addition; format: protein-complex assay, Hepatitis C virus subtype 3a

Row | SMILES | Ki [1] | EC50 (Hepatitis C virus [2]) | EC50 (Hepatitis C virus [3]) | EC50 (Hepatitis C virus [4]) | Ki [5]
1 | CCC1(OC(=O)N[C@H]2CCCCC/C=C/[C@@H]3C[C@@]3(C(=O)NS(=O)(=O)C3(C)CC3)NC(=O)[C@@H]3C[C@@H](Oc4nc5cc(OC)ccc5nc4C)CN3C2=O)CCCC1 | 1.3 nM | 1.6 nM | 4.7 nM | 8.3 nM | 
2 | COc1ccc2nc(C)c(O[C@@H]3C[C@H]4C(=O)N[C@]5(C(=O)NS(=O)(=O)C6(C)CC6)C[C@H]5/C=C/CCCCC[C@H](NC(=O)O[C@@H]5CCC[C@H]5F)C(=O)N4C3)nc2c1 | 2.3 nM | 0.4 nM | 43 nM | 12 nM | 216 nM
3 | COc1ccc2nc(O[C@@H]3C[C@H]4C(=O)N[C@]5(C(=O)NS(=O)(=O)C6(C)CC6)C[C@H]5/C=C/CCCCC[C@H](NC(=O)OC(C)(C)C)C(=O)N4C3)c(C(F)(F)F)nc2c1 | 5.8 nM | 0.9 nM | 4.7 nM | 12 nM | 230 nM
4 | COc1ccc2nc(O[C@@H]3C[C@H]4C(=O)N[C@]5(C(=O)NS(=O)(=O)C6(C)CC6)C[C@H]5/C=C/CCCCC[C@H](NC(=O)OCC5(C)CC5)C(=O)N4C3)c(C(F)(F)F)nc2c1 | 2.9 nM | 5.7 nM | 8.3 nM | 41 nM | 
5 | COc1ccc2nc(O[C@@H]3C[C@H]4C(=O)N[C@]5(C(=O)NS(=O)(=O)C6(C)CC6)C[C@H]5/C=C/CCCCC[C@H](NC(=O)O[C@@H](C)C5CC5)C(=O)N4C3)c(C(F)(F)F)nc2c1 | 10 nM | 3.3 nM | 18 nM | 18 nM | 412 nM
6 | COc1ccc2nc(C)c(O[C@@H]3C[C@H]4C(=O)N[C@]5(C(=O)NS(=O)(=O)C6(C)CC6)C[C@H]5/C=C/CCCCC[C@H](NC(=O)OC5(C)CC5)C(=O)N4C3)nc2c1 | 4.4 nM | 0.3 nM | 3.5 nM | 12 nM | 
7 | COc1ccc2nc(C)c(O[C@@H]3C[C@H]4C(=O)N[C@]5(C(=O)NS(=O)(=O)C6(C)CC6)C[C@H]5/C=C/CCCCC[C@H](NC(=O)O[C@H](C)C(C)C)C(=O)N4C3)nc2c1 | 1.5 nM | 0.3 nM | 1.9 nM | 7.7 nM | 
8 | COc1ccc2nc(O[C@@H]3C[C@H]4C(=O)N[C@]5(C(=O)NS(=O)(=O)C6(C)CC6)C[C@H]5/C=C/CCCCC[C@H](NC(=O)OC5C[C@@H]6C[C@@H]6C5)C(=O)N4C3)c(C(F)(F)F)nc2c1 (stereo not given in full) | 0.2 nM |  | 2.1 nM | 70 nM | 170 nM
9 | COc1ccc2nc(O[C@@H]3C[C@H]4C(=O)N[C@]5(C(=O)NS(=O)(=O)C6(C)CC6)C[C@H]5/C=C/CCCCC[C@H](NC(=O)OC5(C)CC5)C(=O)N4C3)c(C(F)(F)F)nc2c1 | 11 nM | 5.8 nM | 14 nM | 99 nM | 
10 | CCC(CC)OC(=O)N[C@H]1CCCCC/C=C/[C@@H]2C[C@@]2(C(=O)NS(=O)(=O)C2(C)CC2)NC(=O)[C@@H]2C[C@@H](Oc3nc4ccc(OC)cc4nc3C(F)(F)F)CN2C1=O | 4.6 nM | 4.1 nM | 17 nM | 85 nM | 840 nM
11 | COc1ccc2nc(C)c(O[C@@H]3C[C@H]4C(=O)N[C@]5(C(=O)NS(=O)(=O)C6(C)CC6)C[C@H]5/C=C/CCCCC[C@H](NC(=O)OC5CC(F)(F)C5)C(=O)N4C3)nc2c1 | 0.6 nM | 0.6 nM | 4.1 nM | 5.3 nM | 
12 | CCC(C)(C)OC(=O)N[C@H]1CCCCC/C=C/[C@@H]2C[C@@]2(C(=O)NS(=O)(=O)C2(C)CC2)NC(=O)[C@@H]2C[C@@H](Oc3nc4ccc(OC)cc4nc3C(F)(F)F)CN2C1=O | 2.7 nM | 1.5 nM | 11 nM | 10 nM | 240 nM
13 | COc1ccc2nc(C)c(O[C@@H]3C[C@H]4C(=O)N[C@]5(C(=O)NS(=O)(=O)C6(C)CC6)C[C@H]5/C=C/CCCCC[C@H](NC(=O)OC5(C)CCCC5)C(=O)N4C3)nc2c1 | 1.8 nM | 3.7 nM | 4.7 nM | 49 nM | 150 nM
14 | COc1ccc2nc(O[C@@H]3C[C@H]4C(=O)N[C@]5(C(=O)NS(=O)(=O)C6(C)CC6)C[C@H]5/C=C/CCCCC[C@H](NC(=O)O[C@H](C)C5CC5)C(=O)N4C3)c(C(F)(F)F)nc2c1 | 12 nM | 2.6 nM | 19 nM | 44 nM | 
15 | COc1ccc2nc(O[C@@H]3C[C@H]4C(=O)N[C@]5(C(=O)NS(=O)(=O)C6(C)CC6)C[C@H]5/C=C/CCCCC[C@H](NC(=O)OCC(C)(C)C)C(=O)N4C3)c(C(F)(F)F)nc2c1 | 2.9 nM | 4.9 nM | 14 nM | 158 nM | 
16 | COc1ccc2nc(C)c(O[C@@H]3C[C@H]4C(=O)N[C@]5(C(=O)NS(=O)(=O)C6(C)CC6)C[C@H]5/C=C/CCCCC[C@H](NC(=O)OC(C)C)C(=O)N4C3)nc2c1 | 2.1 nM |  |  |  | 

Row | SMILES | Ki [1] | EC50 (Hepatitis C virus [2]) | EC50 (Hepatitis C virus [3]) | EC50 (Hepatitis C virus [4]) | Ki [5]
17 | COc1ccc2nc(C)c(O[C@@H]3C[C@H]4C(=O)N[C@]5(C(=O)NS(=O)(=O)C6(C)CC6)C[C@H]5/C=C/CCCCC[C@H](NC(=O)OC5CCCC5)C(=O)N4C3)nc2c1 | 1.1 nM | 0.1 nM | 1.9 nM |  | 120 nM
18 | COc1ccc2nc(C)c(O[C@@H]3C[C@H]4C(=O)N[C@]5(C(=O)NS(=O)(=O)C6(C)CC6)C[C@H]5/C=C/CCCCC[C@H](NC(=O)OC5CCCCC5)C(=O)N4C3)nc2c1 | 0.9 nM | 0.2 nM | 3 nM | 6.8 nM | 145 nM
19 | COc1ccc2nc(C)c(O[C@@H]3C[C@H]4C(=O)N[C@]5(C(=O)NS(=O)(=O)C6(C)CC6)C[C@H]5/C=C/CCCCC[C@H](NC(=O)OC5(C)CCC5)C(=O)N4C3)nc2c1 | 1.4 nM | 0.5 nM | 3.4 nM | 4.2 nM | 
20 | COc1ccc2nc(C)c(O[C@@H]3C[C@H]4C(=O)N[C@]5(C(=O)NS(=O)(=O)C6(C)CC6)C[C@H]5/C=C/CCCCC[C@H](NC(=O)O[C@@H](C)C(F)(F)F)C(=O)N4C3)nc2c1 | 0.7 nM | 0.8 nM |  | 8.1 nM | 
21 | COc1ccc2nc(C)c(O[C@@H]3C[C@H]4C(=O)N[C@]5(C(=O)NS(=O)(=O)C6(C)CC6)C[C@H]5/C=C/CCCCC[C@H](NC(=O)O[C@@H](C)C(C)C)C(=O)N4C3)nc2c1 | 1.9 nM | 0.6 nM | 3.6 nM | 7 nM | 
22 | COc1ccc2nc(O[C@@H]3C[C@H]4C(=O)N[C@]5(C(=O)NS(=O)(=O)C6(C)CC6)C[C@H]5/C=C/CCCCC[C@H](NC(=O)O[C@@H]5CCC[C@H]5F)C(=O)N4C3)c(C(F)(F)F)nc2c1 | 8 nM | 0.2 nM | 2.3 nM | 35 nM | 
23 | COc1ccc2nc(C)c(O[C@@H]3C[C@H]4C(=O)N[C@]5(C(=O)NS(=O)(=O)C6(C)CC6)C[C@H]5/C=C/CCCCC[C@H](NC(=O)O[C@@H](C)C5CC5)C(=O)N4C3)nc2c1 | 1.8 nM | 5.3 nM | 10 nM | 128 nM | 
24 | COc1ccc2nc(O[C@@H]3C[C@H]4C(=O)N[C@]5(C(=O)NS(=O)(=O)C6(C)CC6)C[C@H]5/C=C/CCCCC[C@H](NC(=O)OCC5(C(F)(F)F)CC5)C(=O)N4C3)c(C(F)(F)F)nc2c1 | 3.5 nM | 1.2 nM | 4.6 nM | 43 nM | 
25 | CCc1nc2ccc(OC)cc2nc1O[C@@H]1C[C@H]2C(=O)N[C@]3(C(=O)NS(=O)(=O)C4CC4)C[C@H]3/C=C/CCCCC[C@H](NC(=O)OC(C)(C)C)C(=O)N2C1 |  |  | 6.3 nM |  | 
26 | COc1ccc2nc(C)c(O[C@@H]3C[C@H]4C(=O)N[C@]5(C(=O)NS(=O)(=O)C6(C)CC6)C[C@H]5/C=C/CCCCC[C@H](NC(=O)OCC5(C)CC5(F)F)C(=O)N4C3)nc2c1 (stereo not given in full) | 3.1 nM | 0.3 nM | 2.1 nM | 8.3 nM | 100 nM
27 | COc1ccc2nc(C)c(O[C@@H]3C[C@H]4C(=O)N[C@]5(C(=O)NS(=O)(=O)C6(C)CC6)C[C@H]5/C=C/CCCCC[C@H](NC(=O)OCC5(C)CC5)C(=O)N4C3)nc2c1 | 0.7 nM | 0.8 nM | 3.8 nM | 8.5 nM | 
28 | COc1ccc2nc(O[C@@H]3C[C@H]4C(=O)N[C@]5(C(=O)NS(=O)(=O)C6(C)CC6)C[C@H]5/C=C/CCCCC[C@H](NC(=O)OC5CC(F)(F)C5)C(=O)N4C3)c(C(F)(F)F)nc2c1 | 11 nM | 3.2 nM | 6.9 nM | 35 nM | 
29 | COc1ccc2nc(O[C@@H]3C[C@H]4C(=O)N[C@]5(C(=O)NS(=O)(=O)C6(C)CC6)C[C@H]5/C=C/CCCCC[C@H](NC(=O)OCC(C)C)C(=O)N4C3)c(C(F)(F)F)nc2c1 | 4 nM | 4.8 nM | 15 nM | 91 nM | 
30 | COc1ccc2nc(O[C@@H]3C[C@H]4C(=O)N[C@]5(C(=O)NS(=O)(=O)C6(C)CC6)C[C@H]5/C=C/CCCCC[C@H](NC(=O)O[C@H](C)C(C)C)C(=O)N4C3)c(C(F)(F)F)nc2c1 | 3 nM | 2.1 nM | 6.3 nM | 45 nM | 
31 | COc1ccc2nc(C)c(O[C@@H]3C[C@H]4C(=O)N[C@]5(C(=O)NS(=O)(=O)C6(C)CC6)C[C@H]5/C=C/CCCCC[C@H](NC(=O)O[C@H](C)C5CC5)C(=O)N4C3)nc2c1 | 1.5 nM | 0.3 nM | 3.7 nM | 11 nM | 
32 | COc1ccc2nc(C)c(O[C@@H]3C[C@H]4C(=O)N[C@]5(C(=O)NS(=O)(=O)C6(C)CC6)C[C@H]5/C=C/CCCCC[C@H](NC(=O)OC5CCC5)C(=O)N4C3)nc2c1 | 0.3 nM | 0.1 nM | 2.7 nM | 3.4 nM | 110 nM
